# Laboratory results taken from ChEMBL document CHEMBL3227967, “Quantitative structure-activity relationships in 1-aryl-2-(alkylamino)ethanol antimalarials” (J Med Chem, 1979).
# Legend:
# [1] = Lipophilicity, log P of the compound in 0.1 N HCl solution; type: physicochemical
# Outline: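 Partition coefficients of the hydrochloride salts were measured from 0.1 N HCl solution unless a footnote says otherwise. Some entries were not measured. They were calculated by adding the Δlog P of the corresponding phenanthrene analogues to the measured log P of a reference hydrochloride.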
# Plasmodium berghei = test: Antimalarial activity against Plasmodium berghei; type: functional
# [2] = 0.1 N HCl solution, read-out: logP
SMILES,"logP [1, 2]",log(1/C) (Plasmodium berghei),logP ([1]; buffer)
CCCCCCCN(CCCCCCC)CC(O)c1cc2ccncc2c2cc(Br)ccc12 (centres undefined),4.89,2.12,–
CC(C)(C)c1cc(C(O)CC2CCCCN2)c2cc(Cl)ccc2n1 (centres undefined),2.74,2.48,–
CC(C)(C)c1cc(C(O)CC2CCCCN2)c2ccccc2n1 (centres undefined),2.03,2.08,–
CCCCN(CCCC)CC(O)c1cc(OC)c2cc(Cl)cc(Cl)c2n1 (centres undefined),2.44,–,–
CCNCC(O)c1cc(-c2ccccc2)nc2ccccc12 (centres undefined),0.99,–,–
CCCCN(CCCC)CC(O)c1cc2ccccc2c2ccccc12 (centres undefined),3,–,–
OC(CN1CCCCCC1)c1cc(Cl)c2nc(-c3ccccc3)ccc2c1 (centres undefined),3.62,–,–
CCCCNCC(O)c1cc(-c2ccccc2)nc(-c2ccccc2)c1 (centres undefined),3.47,–,–
CCCCN(CCCC)CC(O)c1cc(-c2ccccc2C(F)(F)F)nc(C(F)(F)F)c1 (centres undefined),3.97,–,–
CNCC(O)c1cc(-c2ccccc2)nc(-c2ccccc2)c1 (centres undefined),2.15,–,–
CCCCCCN(CCCCCC)CC(O)c1cc(Cl)c2nc(-c3ccccc3)ccc2c1 (centres undefined),5.65,–,–
CCCCN(CCCC)CC(O)c1cnc2c(C(F)(F)F)cccc2c1Cl (centres undefined),2.63,–,–
CCCCCCN(CCCCCC)CC(O)c1cnc2cc(Cl)ccc2c1Cl (centres undefined),5.4,–,–
CCCCCCN(CCCCCC)CC(O)c1ccc(Cl)c2ncccc12 (centres undefined),3.69,–,–
CCN(CC)CC(O)c1ccc(Cl)c2c(C)ccnc12 (centres undefined),0.68,–,–
OC(c1cc2ccccc2c2ccccc12)C1CCCCN1 (centres undefined),2.01,–,–
N#CCCN(CCC#N)CC(O)c1cc2ccccc2c2ccccc12 (centres undefined),0.37,–,–
Cc1ccc(Oc2cc(C(O)CC3CCCCN3)c3cc(Cl)ccc3n2)cc1 (centres undefined),3.4,–,–
CCCCN(CCCC)CC(O)c1cnc2c(Cl)cc(Cl)cc2c1Cl (centres undefined),3.17,–,–
OC(CN1C=COC=C1)c1cc(-c2ccc(F)cc2)nc2cc(F)ccc12 (centres undefined),0,–,–
CC(=O)N1CCCCC1CC(O)c1cc(C23CC4CC(CC(C4)C2)C3)nc2c(Cl)cc(Cl)cc12 (centres undefined),4.29,–,–

SMILES,"logP [1, 2]",log(1/C) (Plasmodium berghei),logP ([1]; buffer)
CCCCCN(CCCCC)CC(O)c1cc2ccccc2c2ccccc12 (centres undefined),4.01,–,–
CCN(CC)CC(O)c1cc2ccccc2c2ccccc12 (centres undefined),1.37,–,–
CCCCN(CCCC)CC(O)c1cc(-c2ccccc2)nc2ccccc12 (centres undefined),2.57,–,–
CCCCN(CCCC)CC(O)c1c(Br)c(-c2ccccc2)nc2ccccc12 (centres undefined),3.86,–,–
OC(c1cc(-c2ccccc2)nc(-c2ccccc2)c1)C1CCCCN1 (centres undefined),3.18,–,–
CCCCCCCN(CCCCCCC)CC(O)c1cc2ccc(Cl)cc2c2cccnc12 (centres undefined),4.74,–,–
OC(CN1CCCCCC1)c1cccc2ccc(-c3ccccc3)nc12 (centres undefined),2.91,–,–
CCCCN(CCCC)CC(O)c1ccc(Cl)c2ccccc12 (centres undefined),2.19,–,–
Cc1cc(C(O)CN2CCCCCC2)c2nc(-c3ccccc3)ccc2c1 (centres undefined),3.47,–,–
CCCCCCCCCN(CCCCCCCCC)CCC(O)c1cc2ccc(C(F)(F)F)cc2c2cc(C(F)(F)F)ccc12 (centres undefined),–,–,9.77
OC(CN1CCCCC1)c1c2ccccc2nc2c1ccc1ccccc12 (centres undefined),3.51,–,–
C=CCN(CC=C)CC(O)c1cc2ccccc2c2ccccc12 (centres undefined),0.59,–,–
CCCCCCCN(CCCCCCC)CC(O)c1cc(-c2ccc(Cl)c(Cl)c2)nc(-c2ccc(Cl)c(Cl)c2)c1 (centres undefined),–,–,9.95
CCNCC(O)c1cc2ccccc2c2ccccc12 (centres undefined),1.42,–,–
CCCCNCC(O)c1cc(/C=C/c2ccc(C(F)(F)F)cc2)nc(/C=C/c2ccc(C(F)(F)F)cc2)c1 (centres undefined),6.67,–,–
CN(C)CC(O)c1cc2ccccc2c2ccccc12 (centres undefined),1.08,–,–
CCCCCCN(CCCCCC)CC(O)c1ccc2cc(Cl)cc(Cl)c2n1 (centres undefined),4.4,–,–
OC(CN1CCCCC1)c1cc2ccccc2c2sccc12 (centres undefined),1.73,–,–
OC(CN1C=CN(c2ccccc2)C=C1)c1cc(-c2ccc(Cl)cc2)nc2c(Cl)cc(Cl)cc12 (centres undefined),6.11,–,–
CCCCN(CCCC)CC(O)c1cnc2c(-c3ccccc3)cccc2c1Cl (centres undefined),3.71,–,–
